Reference: the RNAGym collection of RNA variant scans (doi:10.1038/s41586-018-0170-7)

B1: tRNA (parent)
chain: GUUCCGUUGGCGUAAUGGUAACGCGUCUCCCUCCUAAGGAGAAGACUGCGGGUUCGAGUCCCGUACGGAACG

Variants of: B1
Experiment: yeast fitness, log relative to wild type (ln ratio); higher = fitter; tRNA-Arg(CCU), competitive growth, 37 C, 1 M NaCl
How it was run: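 In BY4742 missing the chromosomal gene, a combinatorial tRNA-Arg(CCU) variant library was maintained on a HIS3 centromeric plasmid. Selection ran ~6.5 generations (~26.5 h) in SC-HIS 1M NaCl at 37 °C, following 4 generations in SC-HIS at 30 °C, with three outputs per input and variant counts by 125 bp paired-end Illumina sequencing. Fitness is the natural log of a genotype's generations relative to the wild type's, with generations taken as inverse-variance-weighted, OD-scaled log2 output/input frequency.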

Going from U2C C27U C46U A70G C71U to G1A C27U A70G, the “yeast fitness (ln)” value falls from -0.0224 to -0.163.

First: G1A U2G C27U A69G A70U C71U
Second: G1A U2C G6U C27U C46U C66U A69G A70G C71U
The “yeast fitness (ln)” value of the first is higher: -0.386 for the first, -0.699 for the second.

First: U2C C27U A43C C66A A69G A70G C71U
Second: G1A U2C C27U C46U A69G C71U
The “yeast fitness (ln)” value of the first is lower: -0.328 for the first, -0.192 for the second.

Compared with U2G G6A A70G C71U, G1A A43C C46U C71U is higher in “yeast fitness (ln)” value: -0.142 for the first, -0.00436 for the second.

First: U2C G6U A70G C71U
Second: G1A U2C G6U A43C A70U C71U
The “yeast fitness (ln)” value of the first is higher: -0.0899 for the first, -0.195 for the second.

First: G1A A43C A70U
Second: G6A C27U C66U A70G
The “yeast fitness (ln)” value of the first is lower: -0.13 for the first, -0.0946 for the second.

Compared with G6A C27U A43C C66U A69G A70U C71U, G1A G6U A43C C46U C66U C71U is higher in “yeast fitness (ln)” value: -0.529 for the first, -0.275 for the second.

Going from C66U C71U to G1A U2G G6A C46U, the “yeast fitness (ln)” value rises from -0.173 to -0.0789.

First: U2G G6A C27U C46U C66A A69G A70U C71U
Second: G1A G6U C46U C66U A69G A70U
The “yeast fitness (ln)” value of the first is lower: -0.385 for the first, -0.251 for the second.

Going from G1A U2G G6U A43C C66U A70U to U2G G6U C27U A43C C46U A69G, the “yeast fitness (ln)” value rises from -0.284 to -0.199.

Compared with U2G G6A C46U C66U A70G, U2G G6U C27U A43C A70G is lower in “yeast fitness (ln)” value: -0.0322 for the first, -0.232 for the second.

Compared with G1A U2C A69G A70G, U2G G6U A43C C46U C66A A69G C71U is lower in “yeast fitness (ln)” value: -0.0537 for the first, -0.462 for the second.

Going from G1A U2G G6U C27U A43C C46U A70G to G1A C27U A43C C46U C66U A69G A70G, the “yeast fitness (ln)” value rises from -0.387 to -0.188.

Compared with U2C G6U C27U C46U C66U A69G C71U, U2C G6U C27U A43C C66U C71U is higher in “yeast fitness (ln)” value: -0.397 for the first, -0.338 for the second.

First: G1A U2G G6U C27U A43C A69G C71U
Second: U2G C27U C66U A70G C71U
The “yeast fitness (ln)” value of the first is lower: -0.479 for the first, -0.21 for the second.

Going from U2G G6A C46U C66U A70U C71U to G6A A43C C46U A69G A70G C71U, the “yeast fitness (ln)” value falls from -0.0272 to -0.241.

Compared with G6U A43C A69G C71U, U2G G6U C27U A43C C46U C66A A69G A70U is higher in “yeast fitness (ln)” value: -0.389 for the first, -0.357 for the second.

Compared with C46U A70U, U2G G6U C27U A43C C66U A70G is lower in “yeast fitness (ln)” value: 0.00508 for the first, -0.356 for the second.

Compared with U2C C66U A69G A70U, G6A C46U A69G A70U C71U is lower in “yeast fitness (ln)” value: -0.0622 for the first, -0.218 for the second.

Compared with C27U C66A A69G A70G, C27U C46U C66A A70G C71U is higher in “yeast fitness (ln)” value: -0.25 for the first, -0.129 for the second.

Going from U2G G6A C27U C66U A70G to G1A U2C A43C A70U C71U, the “yeast fitness (ln)” value falls from -0.227 to -0.278.

Compared with U2G C66A A69G A70U C71U, G1A U2C G6U A43C C46U C66A A70G C71U is higher in “yeast fitness (ln)” value: -0.291 for the first, -0.0283 for the second.

Compared with U2G G6A C46U C66U A69G A70U C71U, G1A C27U A43C A70G C71U is lower in “yeast fitness (ln)” value: -0.385 for the first, -0.426 for the second.

Going from G6U C27U A43C C46U C66U to U2C G6U C66A A69G A70U, the “yeast fitness (ln)” value rises from -0.271 to -0.25.

Going from G6U C66U A69G to G1A U2G G6A C27U A43C C46U C66A A69G C71U, the “yeast fitness (ln)” value rises from -0.527 to -0.275.

First: G6U A43C C46U C66U A69G
Second: G1A U2G G6U C27U C66U A69G A70U C71U
The “yeast fitness (ln)” value of the first is higher: -0.261 for the first, -0.407 for the second.

Compared with G1A G6A, G1A U2G C46U A70U C71U is higher in “yeast fitness (ln)” value: -0.0503 for the first, 0.00364 for the second.

Going from G6U A43C C46U C66U A69G A70U to G6U A43C C46U C66U A69G A70G, the “yeast fitness (ln)” value rises from -0.347 to -0.313.

First: U2C G6U C27U A43C C46U C71U
Second: C27U A43C C46U C66A A69G A70G
The “yeast fitness (ln)” value of the first is lower: -0.17 for the first, -0.0756 for the second.

Going from G1A U2G G6U A43C C46U to G6U C46U C66U A70U, the “yeast fitness (ln)” value falls from -0.117 to -0.297.

Going from U2C C27U A43C C66U A69G A70U C71U to G6U A43C A70G C71U, the “yeast fitness (ln)” value rises from -0.476 to -0.249.

First: G1A G6A C27U A43C C46U C66U A70U C71U
Second: G1A G6U C66U A70G
The “yeast fitness (ln)” value of the first is lower: -0.413 for the first, -0.199 for the second.

Compared with G1A G6U A43C C66A A69G C71U, U2G G6A C27U C46U A70G is higher in “yeast fitness (ln)” value: -0.863 for the first, -0.0986 for the second.

Compared with G1A G6A C27U A43C C46U C66U C71U, C71U is higher in “yeast fitness (ln)” value: -0.166 for the first, -0.00399 for the second.

Going from U2C G6A C46U A70U to G6A C27U A43C C46U C66U C71U, the “yeast fitness (ln)” value falls from -0.0378 to -0.464.

Compared with U2C C46U A69G A70G, G1A U2C G6U C27U A43C C46U C66A A69G A70U is lower in “yeast fitness (ln)” value: -0.016 for the first, -0.378 for the second.

Compared with U2C G6U C27U C66U A70U C71U, G1A U2G G6A A43C A69G A70G C71U is higher in “yeast fitness (ln)” value: -0.35 for the first, -0.29 for the second.

Going from G1A U2G G6U C27U A43C C46U A69G A70U to G1A U2C C66U A70U, the “yeast fitness (ln)” value rises from -0.463 to -0.0937.

First: U2G A43C C46U A69G A70G
Second: U2C G6U A43C C46U C66A A70G
The “yeast fitness (ln)” value of the first is lower: -0.174 for the first, 0.0031 for the second.

First: U2G C46U C66A A70U C71U
Second: G6U C27U A43C C46U A69G A70U C71U
The “yeast fitness (ln)” value of the first is higher: -0.0966 for the first, -0.45 for the second.

Going from G1A U2C G6U C27U A43C A69G A70G C71U to G1A G6A A43C C66A A70G C71U, the “yeast fitness (ln)” value falls from -0.238 to -0.297.

Compared with G6U C27U A43C C46U C66U A70U, C27U C46U C66U A69G is lower in “yeast fitness (ln)” value: -0.322 for the first, -0.521 for the second.
